Laboratory results as given in article PMC6049601 (International Journal of Nanomedicine, 2018).

What was measured:
[1] = system: Caco-2 cells; experiment: Cellular uptake in Caco-2 cells; type: cell-based; details: Caco-2, 20 μg/mL, 1, 2 and 4 h
[2] = system: IL-6 in LPS-induced RAW 264.7 cells; experiment: In vitro anti-inflammatory effect: IL-6; type: cell-based, Mouse; details: 25 μg/mL, LPS 1 μg/mL, 24 h
How it was run: (§1)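 RAW 264.7 mouse macrophages grown in RPMI-1640 with 10% FBS at 37°C, 5% CO2, seeded at 2 × 10^5 cells/well. Cells were exposed to LPS (1 μg/mL) with or without test formulation for 24 h; medium-only and LPS-only wells served as control and model. Supernatants were cleared at 10,000 rpm, 4°C. TNF-α, IL-6 and NO were measured by ELISA kits; mean ± SD, n = 3.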

[3] = Oral bioavailability / pharmacokinetic study in rats; type: in vivo, Sprague-Dawley (SD) rats; details: Sprague-Dawley, rat, plasma, iv, 8 mg/kg
How it was run: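 Sprague-Dawley rats (220 ± 20 g, n = 5) were fasted overnight with water allowed, then given test compound solution i.v. at 8 mg/kg. Tail-vein blood was drawn into heparinised tubes at 0.133–12 h. Plasma was extracted with acetonitrile, dried at 30°C, reconstituted in 50% acetonitrile and run on UPLC-QTOF/MS (0.1% formic acid water/acetonitrile gradient). Parameters came from noncompartmental analysis.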

[4] = system: NO in LPS-induced RAW 264.7 cells; experiment: In vitro anti-inflammatory effect: NO; type: cell-based, Mouse; details: 25 μg/mL, LPS 1 μg/mL, 24 h
How it was run: as §1

[5] = system: TNF-α in LPS-induced RAW 264.7 cells; experiment: In vitro anti-inflammatory effect: TNF-α; type: cell-based, Mouse; details: 25 μg/mL, LPS 1 μg/mL, 24 h
How it was run: as §1

[6] = In vitro release study by dialysis bag method; type: physicochemical; details: solution formulation, water with 1% Tween 80, 37°C
How it was run: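 Test compound was dissolved in water/ethanol/PEG400 (20/40/40, v/v/v). Samples equivalent to 10 mg were sealed in dialysis bags (MWCO ~14,000) and dialysed against 100 mL purified water containing 1% Tween 80 at 37°C. Medium aliquots were taken at set times and replaced with fresh medium, diluted with methanol and assayed by HPLC. Cumulative release percentage was plotted against time.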

AUC(0-t) [3]: 902 ± 33.7 ng·h/mL
Cmax [3]: 974 ± 302 ng/mL
MRT inf [3]: 5.27 ± 0.931 h
Tmax [3]: 7.98 ± 3.24 min
In vitro release [6]: released completely in a very short time
Compound: Oc1ccc(/C=C/c2cc(O)cc(O)c2)cc1 [Free RES, Resveratrol]
Cellular uptake (intracellular RES concentration) [1]: rapid cellular uptake relative to RES-NPs
Effect on IL-6 compared to the LPS model [2]: substantially suppressed
Effect on NO compared to the LPS model [4]: substantially suppressed
Effect on TNF-α compared to the LPS model [5]: substantially suppressed
